Reference: PMC5060091 (ChemMedChem, 2016)
Converted amounts (≈) assume the structure as drawn. Read-outs that look alike come from different tables or passages of the source.

What was measured:
[1] = system: C. albicans ATCC 90819(R); details: strain D; azoles; previously reported; cited from earlier work
[2] = system: C. albicans ATCC MYA-2876(S); details: strain C; azoles; previously reported; cited from earlier work
[3] = system: C. albicans ATCC MYA-1237(R); details: strain F; azoles; previously reported; cited from earlier work
[4] = system: C. albicans ATCC MYA-1003(R); details: strain G; azoles; previously reported; cited from earlier work
[5] = system: Aspergillus nidulans ATCC 38163; details: strain L; previously reported; cited from earlier work
[6] = system: Aspergillus flavus ATCC MYA-3631; assay: MIC, broth dilution, strain K; format: cell-based; details: Aspergillus flavus
C. albicans ATCC 64124 = details: strain B; azoles; previously reported; cited from earlier work
[7] = system: Aspergillus terreus ATCC MYA-3633; assay: MIC, broth dilution, strain M; format: cell-based; details: Aspergillus terreus
[8] = system: Candida albicans ATCC 10231; details: strain A; azoles; previously reported; cited from earlier work
[9] = system: C. albicans ATCC MYA-2310(S); details: strain E; azoles; previously reported; cited from earlier work
[10] = system: C. albicans ATCC 10231 (strain A); assay: ROS induction assay; format: cell-based, Candida albicans; details: 1× and 2× MIC, 1-h treatment; H2O2 1 mM
Method in brief: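 C. albicans ATCC 10231 cells were incubated 1 h at 37 °C with test compound at 1× or 2× MIC, with no drug (negative control), or with 1 mM H₂O₂ (positive control). DCFH-DA (40 µg/mL) was then added. ROS were detected and imaged by fluorescence microscopy.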

[11] = read-out: MIC (MIC-0) in µM (parentheses)

SMILES	MIC (MIC-2) [1]	MIC (MIC-2) in µM (parentheses) [1]	MIC (MIC-2) [2]	MIC (MIC-2) in µM (parentheses) [2]	MIC (MIC-2) [3]	MIC (MIC-2) in µM (parentheses) [3]	MIC (MIC-2) [4]	MIC (MIC-2) in µM (parentheses) [4]	MIC (MIC-0) [5]	MIC (MIC-0) in µM (parentheses) [5]	MIC ([6]; read-out: MIC (MIC-0))	MIC [6, 11]	MIC (MIC-2) (C. albicans ATCC 64124)	MIC (MIC-2) in µM (parentheses) (C. albicans ATCC 64124)	MIC ([7]; read-out: MIC (MIC-0))	MIC [7, 11]	MIC (MIC-2) [8]	MIC (MIC-2) in µM (parentheses) [8]	MIC (MIC-2) [9]	MIC (MIC-2) in µM (parentheses) [9]	other results
CCC(C)n1ncn(-c2ccc(N3CCN(c4ccc(OCC5COC(Cn6cncn6)(c6ccc(Cl)cc6Cl)O5)cc4)CC3)cc2)c1=O (stereo not shown) [ITC, itraconazole]	31.2 µg/mL (≈ 44.2 µM)	44.2 µM (≈ 31.2 µg/mL)	7.8 µg/mL (≈ 11.1 µM)	11.1 µM (≈ 7.83 µg/mL)	31.2 µg/mL (≈ 44.2 µM)	44.2 µM (≈ 31.2 µg/mL)	31.2 µg/mL (≈ 44.2 µM)	44.2 µM (≈ 31.2 µg/mL)	0.195 µg/mL (≈ 0.276 µM)	0.28 µM (≈ 0.198 µg/mL)	0.48 µg/mL	0.68 µM	> 62.5 µg/mL	> 88.6 µM	0.975 µg/mL	1.38 µM	0.5 µg/mL (≈ 0.709 µM)	0.71 µM (≈ 0.501 µg/mL)	31.2 µg/mL (≈ 44.2 µM)	44.2 µM (≈ 31.2 µg/mL)	–
OO [H2O2]	–	–	–	–	–	–	–	–	–	–	–	–	–	–	–	–	–	–	–	–	ROS induction (DCFH-DA fluorescence) [10]: highly fluorescent
CC[C@@H]([C@H](C)O)n1ncn(-c2ccc(N3CCN(c4ccc(OC[C@@H]5CO[C@@](Cn6cncn6)(c6ccc(F)cc6F)C5)cc4)CC3)cc2)c1=O [POS, posaconazole]	31.2 µg/mL (≈ 44.5 µM)	44.5 µM (≈ 31.2 µg/mL)	7.8 µg/mL (≈ 11.1 µM)	11.1 µM (≈ 7.78 µg/mL)	15.6 µg/mL (≈ 22.3 µM)	22.3 µM (≈ 15.6 µg/mL)	15.6 µg/mL (≈ 22.3 µM)	22.3 µM (≈ 15.6 µg/mL)	0.195 µg/mL (≈ 0.278 µM)	0.28 µM (≈ 0.196 µg/mL)	0.24 µg/mL	0.34 µM	> 62.5 µg/mL	> 89.3 µM	0.48 µg/mL	0.68 µM	0.5 µg/mL (≈ 0.713 µM)	0.71 µM (≈ 0.498 µg/mL)	31.2 µg/mL (≈ 44.5 µM)	44.5 µM (≈ 31.2 µg/mL)	–
OC(Cn1cncn1)(Cn1cncn1)c1ccc(F)cc1F [FLC, fluconazole]	> 125 µg/mL	> 408 µM	15.6 µg/mL (≈ 50.9 µM)	51.0 µM (≈ 15.6 µg/mL)	–	–	–	–	–	–	–	–	> 125 µg/mL	> 408 µM	–	–	–	–	> 125 µg/mL	> 408 µM	–
